Data set [1] is described as follows: Inhibition of chymotrypsin like activity of rabbit 20S proteasome using Suc-Leu-Leu-Val-Tyr-AMC as substrate preincubated for 15 mins followed by substrate addition measured after 2 hrs by fluorescence-based assay. Details: species or system Oryctolagus cuniculus.
A short description of data set [2]: Inhibition of trypsin like activity of rabbit 20S proteasome using Bz-Val-Gly-Arg-AMC as substrate preincubated for 15 mins followed by substrate addition measured after 2 hrs by fluorescence-based assay. Details: species or system Oryctolagus cuniculus.
Data set [3] is described as follows: Inhibition of caspase like activity of rabbit 20S proteasome using Ac-nLPnLD-AMC as substrate preincubated for 15 mins followed by substrate addition measured after 2 hrs by fluorescence-based assay. Also noted: species or system Oryctolagus cuniculus.
A short description of data set [4]: Inhibition of bovine alpha chymotrypsin using Ala-Ala-Phe-7-AMC as substrate measured for 10 mins by spectrophotometric analysis. Also noted: species or system Bos taurus. Summed up:
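Enzyme was bovine α-chymotrypsin. Compounds were tested up to a top concentration of 25000 nM. Ki values are the mean of three separate experiments, with variation between experiments below ±10%.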

A short description of data set [5]: Cytotoxicity against human WE68 cells harboring wild type p53 assessed as reduction in cell viability after 48 hrs by 7AAD-staining based FACS analysis. The note with it: WE68, 48 h, read-out: LD50 (the source's name). Format: functional. Summed up: (§1)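 Cells were exposed for 48 h to compound titrations from 0 to 5000 nM. Cell death was read out by 7AAD staining, and the LD50 was taken from dose-response curves. n=3.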

The nature of data set [6]: Cytotoxicity against human RD-ES cells harboring p53 mutant assessed as reduction in cell viability after 48 hrs by 7AAD-staining based FACS analysis. Format: functional. The note with it: read-out: LD50 (the source's name). Summed up:
as §1
For orientation: Flow cytometry measures light scatter and fluorescence of single cells or particles in a stream.

A short description of data set [7]: Cytotoxicity against human KGN cells harboring wild type p53 assessed as reduction in cell viability after 48 hrs by 7AAD-staining based FACS analysis. Format: functional. The following applies: read-out: LD50 (the source's name). Summed up: as §1
Data set [8] in a line: Cytotoxicity against p53 deficient human SKOV3 cells assessed as reduction in cell viability after 48 hrs by 7AAD-staining based FACS analysis. Format: functional. The following applies: SK-OV-3, 48 h, read-out: LD50 (the source's name). Summed up:
as §1

The nature of data set [9]: Cytotoxicity against human MCF7 cells harboring wild type p53 assessed as reduction in cell viability after 48 hrs by 7AAD-staining based FACS analysis. Format: functional. The note with it: MCF7, 48 h, read-out: LD50 (the source's name). Summed up: as §1
A short description of data set [10]: Cytotoxicity against human MDA-MB-468 cells harboring mutant p53 assessed as reduction in cell viability after 48 hrs by 7AAD-staining based FACS analysis. The following applies: MDA-MB-468, 48 h, read-out: LD50 (the source's name). Format: functional. Summed up: as §1
Data set [11] can be described thus: Cytotoxicity against human U266 cells harboring mutant p53 assessed as reduction in cell viability after 48 hrs by 7AAD-staining based FACS analysis. Format: functional. The following applies: U-266, 48 h, read-out: LD50 (the source's name). Summed up:
as §1

Data set [12] is described as follows: Cytotoxicity against human MCF10A cells harboring wild type p53 assessed as reduction in cell viability after 48 hrs by 7AAD-staining based FACS analysis. The note with it: MCF10A cells harboring wild type p53, read-out: LD50. Format: toxicity, MCF-10A. Summed up:
as §1

The nature of data set [13]: Cytotoxicity against human IMR90 cells harboring wild type p53 assessed as reduction in cell viability after 48 hrs by 7AAD-staining based FACS analysis. Format: toxicity, IMR-90. The following applies: IMR90 cells harboring wild type p53, read-out: LD50. Summed up: as §1
A short description of data set [14]: Cytotoxicity against HNDF cells harboring wild type p53 assessed as reduction in cell viability after 48 hrs by 7AAD-staining based FACS analysis. Format: toxicity. The note with it: human, HNDF cells harboring wild type p53; read-out: LD50. Summed up:
as §1

Data set [15] can be described thus: Cytotoxicity against human LCL cells harboring wild type p53 assessed as reduction in cell viability after 48 hrs by 7AAD-staining based FACS analysis. Format: toxicity. The following applies: LCL cells harboring wild type p53, read-out: LD50. Summed up: as §1
For another data set, the system named is MDA-MB-468. Put plainly: Inhibition of 26S proteasome in human MDA-MB-468 cells assessed as accumulation of high molecular weight polyubiquitin-conjugated proteins at 35 nM after 4 hrs by Western blot analysis. Format: cell-based. Background: In western blotting, separated proteins are transferred to a membrane and probed.
A further data set concerns MCF7. Kind of data set: Inhibition of 26S proteasome in human MCF7 cells assessed as accumulation of high molecular weight polyubiquitin-conjugated proteins at 35 nM after 4 hrs by Western blot analysis. Format: cell-based.
Data set [16] is described as follows: Terminal half life in human plasma at 20 mg/m2 iv, administered for 2 to 10 mins after dexamethasone addition by LC-MS/MS analysis. Format: ADME, cell-free. The following applies: read-out: beta t1/2.

From ChEMBL document CHEMBL3864172, “New Peptidomimetic Boronates for Selective Inhibition of the Chymotrypsin-like Activity of the 26S Proteasome” (ACS Med Chem Lett, 2016) come the findings set out here.

The source made the active and inactive calls. The rule behind the calls is not given here.

Usually IC50 stands for the midpoint of a concentration-inhibition curve. Low values mean higher potency, high ones lower potency. Usually Ki stands for a dissociation constant, usually derived from enzyme kinetics or from competition with a known ligand.

As to `CC(C)C[C@H](NC(=O)[C@H](CCc1ccccc1)NC(=O)CN1CCOCC1)C(=O)N[C@@H](Cc1ccccc1)C(=O)N[C@@H](CC(C)C)C(=O)[C@@]1(C)CO1` [CARFILZOMIB], the IC50 in data set [1] is 23.1 nM; in [2], more than 25000 nM; in [3], more than 25000 nM. Moreover, the Ki in data set [4] is more than 25000 nM. Further, the CC50 was 80 nM in data set [5]; 43 nM in [6]; 450 nM in data set [7]; 320 nM in data set [8]; 4500 nM in data set [9]; 330 nM in data set [10]. Also, in data set [11], the CC50 was 60 nM. For the same molecule, the CC50 at 48 h was determined as 320 nM in [12], 130 nM in [13], 350 nM in data set [14] and 30 nM in [15]. Further, the “polyubiquitin accumulation (active/inactive)” value with MDA-MB-468 is “Active”. In the data set on MCF7, the Polyubiquitin-conjugate accumulation entry is “Active”. Moreover, in data set [16], the half-life was 5 to 20 min.
